Activity calls are given as the source filed them.
How the values were obtained:
Leishmania donovani [1] = test: Antileishmanial activity against Leishmania donovani MHOM/SD/00/1S-2D promastigotes incubated for 72 hrs by MTT assay; assay type: functional, organism-based
Summary of the method: (§1)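 Parasites washed in HBSS-Glc and resuspended at 2×10^6 cells/ml in fresh growth medium with compound at 0.78-50.0 µM. Promastigotes grown in RPMI 1640-modified medium + 10% HIFCS, 72 h at 26 °C; axenic amastigotes in medium 199 + 20% HIFCS + 50 µg/ml hemin, 96 h at 32 °C. MTT 0.5 mg/ml for 2 h, formazan dissolved in SDS (5% final), absorbance 590 nm. Triplicates, ≥2 experiments, IC50 computed.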

J774 = test: Cytotoxicity against mouse J774 cells incubated for 48 hrs by MTT assay; assay type: cell-based; conditions: J774, 48 h
Summary of the method: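 J774.1 cells grown in RPMI-1640 + 10% heat-inactivated FCS, 2 mM L-glutamine, penicillin-streptomycin, 37 °C, 5% CO2. Seeded at 10^5 cells/well and left overnight, then compound in fresh medium for 48 h. MTT 0.5 mg/ml final, 2 h; SDS 0.1% final, 2 h at 37 °C; read at 595 nm. Triplicate samples, ≥2 independent experiments; CC50 calculated.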

Leishmania pifanoi [2] = test: Antileishmanial activity against Leishmania pifanoi […] axenic amastigotes incubated for 96 hrs by MTT assay; assay type: functional, organism-based; summary of the method: as §1
[3] = Selectivity index, ratio of IC50 for mouse J774 cells to IC50 for Leishmania pifanoi […] axenic amastigotes; assay type: toxicity; conditions: read-out: Ratio IC50
Leishmania donovani [4] = test: Antileishmanial activity against Leishmania donovani promastigotes harboring 3-Luc gene assessed as decrease in parasites viability using DMNEP-D-luciferin as substrate at 50 uM incubated for 10 mins by luminescence assay relative to control; assay type: functional
Summary of the method: (§2)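 3-Luc L. donovani promastigotes, episomally expressing cytoplasmic firefly luciferase and grown at 26 °C in RPMI 1640-modified medium + 10% HIFCS with G-418 (30 µg/ml). Assay: cells at 20 × 10^6/ml in HBSS-Glc with caged DMNPE-luciferin (50 µM final). Compound added once luminescence plateaued; luminescence followed over time, expressed as % of value at addition (100%). Luciferase inhibition controls run.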

Leishmania donovani [5] = test: Antileishmanial activity against Leishmania donovani promastigotes harboring 3-Luc gene assessed as threshold concentration of compound using DMNEP-D-luciferin as substrate measured at < 5 mins by luminescence assay; assay type: functional; summary of the method: as §2
Leishmania donovani [6] = test: Induction of plasma membrane permeabilization in Leishmania donovani MHOM/SD/00/1S-2D promastigotes at 50 uM by sytox green-based fluorescence assay; assay type: functional, organism-based
Summary of the method: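 Promastigotes at 20×10^6 cells/ml in HBSS-Glc with SYTOX Green 1.0 μM final. Compound added after a stable baseline; fluorescence rise (ex 504/em 524 nm) monitored. Values given as percent of full permeabilization by 0.1% Triton X-100.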

Leishmania donovani [7] = test: Induction of morphological damage in Leishmania donovani MHOM/SD/00/1S-2D promastigotes assessed as increase in intracellular acidic pH at 5 uM pretreated with acridine orange followed by compound addition and measured at 1 hr by acridine orange based confocal microscopic method; assay type: functional, organism-based
Summary of the method: (§3)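 Promastigotes at 40×10^6 cells/ml loaded with acridine orange 2 μM (5 min, 26 °C), washed and readjusted to the same density. Kinetic fluorescence (ex 488/em 530 nm) followed after adding compound 5 μM once the signal was stable. For confocal imaging, loaded cells were given compound 5 μM for 1 h, washed and immobilized on hydrogel; imaged at ex 488/em 650 nm.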

Leishmania donovani [8] = test: Induction of morphological changes in Leishmania donovani MHOM/SD/00/1S-2D promastigotes assessed as appearance of distended acidocalcisomes at 5 uM incubated for 12 hrs by TEM analysis; assay type: functional, organism-based
Summary of the method: (§4)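 Promastigotes held in full growth medium with compound 5 μM for 12 h. Washed with HBSS, fixed in 5% glutaraldehyde, post-fixed with 2.5% OsO4 for 1 h, dehydrated through graded ethanol, treated with propylene oxide, embedded in Epon 812. Sections cut with a diamond knife and examined by transmission electron microscopy.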

Leishmania pifanoi [9] = test: Antileishmanial activity against CFSE-labelled Leishmania pifanoi MHOM/VE/60/Ltrod axenic amastigotes infected in mouse peritoneal macrophage assessed as infection index at 10 uM incubated for 12 hrs by DAPI staining based confocal microscopic method (reference value: 5.3 +/- 2.5); assay type: functional
Leishmania donovani [10] = test: Induction of cell cycle arrest in Leishmania donovani MHOM/SD/00/1S-2D promastigotes assessed as cell accumulation in subG1 phase at 20 uM incubated for 48 hrs by propidium iodide staining based flow cytometric analysis (RVb = 4.6%); assay type: functional
Leishmania donovani [11] = test: Induction of morphological changes in Leishmania donovani MHOM/SD/00/1S-2D promastigotes assessed as strong vacuolization of the cytoplasm at 5 uM incubated for 12 hrs by TEM analysis; assay type: functional, organism-based; summary of the method: as §4
Leishmania donovani [12] = test: Induction of mitochondrial dysfunction in Leishmania donovani MHOM/SD/00/1S-2D promastigotes as mitochondrial membrane potential at 25 uM incubated for 4 hrs by Rh123 staining based flow cytometry; assay type: functional, organism-based
[13] = Drug localization in KCN-induced depolarized Leishmania pifanoi MHOM/VE/60/Ltrod axenic amastigotes mitochondria at 20 uM pretreated with KCN for 15 mins followed by compound addition and measured at 1 hr by MitoTracker dye based confocal microscopic method; assay type: ADME
Summary of the method: (§5)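 Living axenic amastigotes given compound 20 µM for 1 h at 32 °C, then DAPI 5 µg/ml for 30 min before confocal imaging. Compound ex 488/em 520 nm, DAPI ex 350/em 460 nm. For depolarized mitochondria, 1 mM KCN added 15 min before compound. For colocalization, MitoTracker Red 0.05 µM (10 min, 32 °C) preceded compound; overlap given as Pearson coefficient.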

Leishmania donovani [14] = test: Induction apoptosis in Leishmania donovani MHOM/SD/00/1S-2D promastigotes at 20 uM incubated for 48 hrs by propidium iodide staining based flow cytometric analysis; assay type: functional, organism-based
Leishmania donovani [15] = test: Induction of morphological damage in Leishmania donovani MHOM/SD/00/1S-2D promastigotes assessed as increase in intracellular acidic pH at 5 uM pretreated with acridine orange followed by compound addition by acridine orange based fluorescence assay; assay type: functional, organism-based; summary of the method: as §3
Leishmania donovani [16] = test: Induction of morphological changes in Leishmania donovani MHOM/SD/00/1S-2D promastigotes assessed as swollen mitochondrion at 5 uM incubated for 12 hrs by TEM analysis; assay type: functional, organism-based; summary of the method: as §4
Leishmania donovani [17] = test: Induction of mitochondrial dysfunction in Leishmania donovani MHOM/SD/00/1S-2D promastigotes as mitochondrial membrane potential at 50 uM incubated for 4 hrs by Rh123 staining based flow cytometry; assay type: functional, organism-based
[18] = Drug localization in mitochondria of Leishmania pifanoi MHOM/VE/60/Ltrod axenic amastigotes assessed as punctate pattern formation at 20 uM incubated for 1 hr by DAPI staining based confocal microscopic method; assay type: ADME; summary of the method: as §5
[19] = Inhibition of luciferase (unknown origin) at 50 uM
Leishmania donovani [20] = test: Induction of cell cycle arrest in Leishmania donovani MHOM/SD/00/1S-2D promastigotes assessed as cell accumulation in subG1 phase at 10 uM incubated for 48 hrs by propidium iodide staining based flow cytometric analysis (RVb = 4.6%); assay type: functional

| Compound | IC50 (Leishmania donovani [1]) | IC50 (J774) | IC50 (Leishmania pifanoi [2]) | selectivity ratio [3] | Activity (Leishmania donovani [4]) | Activity (Leishmania donovani [6]) | other results |
| --- | --- | --- | --- | --- | --- | --- | --- |
| NCCNc1cc(/C=C/c2ccccc2)nc2ccccc12 | 2.4 µM | 4.6 µM | > 50 µM | < 0.1 |  |  |  |
| C(=C\c1cc(-c2c[nH]c3ccccc23)c2ccccc2n1)/c1ccccc1 | 1.5 µM | 4.1 µM | 1 µM | 4.1 | 64.6% |  |  |
| O=C(CNc1ccccc1)NCCNc1cc(/C=C/c2ccccc2)nc2ccccc12 | 3.3 µM | 7.8 µM | 4.3 µM | 1.8 |  |  |  |
| CCOCC(=O)NCCNc1cc(/C=C/c2ccccc2)nc2ccccc12 | 3.4 µM | 22.2 µM | 1.6 µM | 13.8 | 16.7% | inactive | Activity (Leishmania donovani [5]): 3.12 µM; Activity (Leishmania donovani [7]): Active; Activity (Leishmania donovani [8]): Active; Activity_index (Leishmania pifanoi [9]): 1.6; Activity (Leishmania donovani [10]): 4.3%; Activity (Leishmania donovani [11]): Active; Activity (Leishmania donovani [12]): Active; Drug uptake [13]: Active; Activity (Leishmania donovani [14]): inactive; Activity (Leishmania donovani [15]): Active; Activity (Leishmania donovani [16]): Active; Activity (Leishmania donovani [17]): Active; Drug uptake [18]: Active; inhibition [19]: < 2% |
| CC(C)(C)OC(=O)NCCCCNc1cc(/C=C/c2ccccc2)nc2ccccc12 | 0.56 µM | 3.7 µM | 4.9 µM | 0.8 |  |  |  |
| O=C(CN1CCN(c2ccccc2)CC1)NCCNc1cc(/C=C/c2ccccc2)nc2ccccc12 | 2.1 µM | 4.5 µM | 1.5 µM | 3 |  |  |  |
| O=C(CN1CCCCC1)NCCNc1cc(/C=C/c2ccccc2)nc2ccccc12 | 2.1 µM | 4.7 µM | 1.2 µM | 3.4 | 46.4% | inactive | Activity (Leishmania donovani [12]): Active; Activity (Leishmania donovani [17]): Active |
| O=C(CNc1ccc(Cl)cc1Cl)NCCNc1cc(/C=C/c2ccccc2)nc2ccccc12 | 8.4 µM | > 50 µM | 1.2 µM | > 41.6 |  |  |  |
| Nc1cc(/C=C/c2ccccc2)nc2ccccc12 | 0.5 µM | 4.4 µM | 8.9 µM | 0.5 |  |  |  |
| O=C(CN1CCCC1)NCCCCNc1cc(/C=C/c2ccccc2)nc2ccccc12 | 0.2 µM | 7.1 µM | 5.3 µM | 1.4 | 23.3% | inactive | Activity (Leishmania donovani [12]): Active; Activity (Leishmania donovani [17]): Active |
| CC(C)(C)OC(=O)NCCNc1cc(/C=C/c2ccccc2)nc2ccccc12 | 0.45 µM | 6.6 µM | 4.3 µM | 1.5 |  |  |  |
| CCN(CC)CC(=O)NCCNc1cc(/C=C/c2ccccc2)nc2ccccc12 | 1.6 µM | 0.7 µM | 0.9 µM | 0.8 | 43.2% | inactive |  |
| O=C(CN1CCCC1)NCCNc1cc(/C=C/c2ccccc2)nc2ccccc12 | 2.1 µM | 12.5 µM | 0.9 µM | 13.9 | 49.9% | inactive |  |
| CN1CCN(CC(=O)NCCNc2cc(/C=C/c3ccccc3)nc3ccccc23)CC1 | 3.5 µM | 34 µM | 3.5 µM | 9.7 | 78.5% | inactive |  |
| O=C(CNc1ccccc1)NCCCCNc1cc(/C=C/c2ccccc2)nc2ccccc12 | 1.6 µM | 3.3 µM | 6.9 µM | 0.48 |  |  |  |
| CCOCC(=O)NCCCCNc1cc(/C=C/c2ccccc2)nc2ccccc12 | 1.06 µM | 7.2 µM | 4.5 µM | 1.6 |  | inactive |  |
| CCN(CC)Cc1cc(Nc2cc(/C=C/c3ccccc3)nc3ccccc23)ccc1O | 9.6 µM | 37 µM | 9 µM | 4.1 | 81.8% |  |  |
| Cc1cc(N)c2ccccc2n1 | 10.9 µM | > 50 µM | > 50 µM |  |  |  |  |
| COc1ccc2nc(C)cc(Nc3ccc(Oc4ccc(Cl)c5ccccc45)c(Cl)c3)c2c1 | 4.4 µM | > 50 µM | 6.2 µM | > 8.1 |  |  | Activity (Leishmania donovani [20]): 22.5% |
| O=C(CN1CCOCC1)NCCNc1cc(/C=C/c2ccccc2)nc2ccccc12 | 1.3 µM | > 50 µM | > 25 µM |  | 79.8% | inactive |  |
| O=C(CNc1ccc(Cl)cc1Cl)NCCCCNc1cc(/C=C/c2ccccc2)nc2ccccc12 | 2.1 µM | 7.3 µM | 12.3 µM | 0.6 |  |  |  |
| CC(=O)N(C(C)=O)c1cc(/C=C/c2ccccc2)nc2ccccc12 | 35.1 µM | > 25 µM | 13.4 µM | > 1.86 |  |  |  |
| NCCCCNc1cc(/C=C/c2ccccc2)nc2ccccc12 | 0.44 µM | 6.6 µM | > 25 µM | < 0.3 |  |  |  |
| C(=C\c1ccc2ccccc2n1)/c1ccccc1 | > 50 µM | > 50 µM | > 50 µM |  |  |  | Activity (Leishmania donovani [7]): inactive; Activity (Leishmania donovani [15]): inactive |
| CC(=O)Nc1cc(/C=C/c2ccccc2)nc2ccccc12 |  | > 25 µM | 9.5 µM | > 2.6 |  |  |  |
| CN(C)CC(=O)NCCNc1cc(/C=C/c2ccccc2)nc2ccccc12 | 1.6 µM | 15 µM | 1.1 µM | 13.6 | 62.7% | inactive |  |
